Experimental data: ChEMBL document CHEMBL4406880, “Design, synthesis, and bioactivity of dihydropyrimidine derivatives as kinesin spindle protein inhibitors” (Bioorg Med Chem, 2019)

Key:
Type in all cases: functional
M14 [1] = test: Growth inhibition of human M14 cells assessed as cell viability at 1 uM incubated for 48 hrs by sulforhodamine B assay; conditions: M14, 48 h, read-out: Activity
SNB-19 [2] = test: Growth inhibition of human SNB19 cells assessed as cell viability at 0.001 uM incubated for 48 hrs by sulforhodamine B assay relative to control; conditions: SNB-19, 48 h, read-out: Activity
SNB-19 [3] = test: Growth inhibition of human SNB19 cells assessed as cell viability at 1 uM incubated for 48 hrs by sulforhodamine B assay; conditions: SNB-19, 48 h, read-out: Activity
SK-MEL-28 = test: Growth inhibition of human SK-MEL-28 cells assessed as cell viability at 0.001 uM incubated for 48 hrs by sulforhodamine B assay relative to control; conditions: SK-MEL-28, 48 h, read-out: Activity
HCC 2998 = test: Growth inhibition of human HCC2998 cells assessed as cell viability at 0.1 uM incubated for 48 hrs by sulforhodamine B assay; conditions: HCC 2998, 48 h, read-out: Activity
HCT-15 = test: Growth inhibition of human HCT15 cells assessed as cell viability at 0.1 uM incubated for 48 hrs by sulforhodamine B assay; conditions: HCT-15, 48 h, read-out: Activity
SN12C = test: Growth inhibition of human SN12C cells assessed as cell viability at 1 uM incubated for 48 hrs by sulforhodamine B assay; conditions: read-out: Activity
TK-10 [4] = test: Growth inhibition of human TK10 cells assessed as cell viability at 1 uM incubated for 48 hrs by sulforhodamine B assay; conditions: TK-10, 48 h, read-out: Activity
PC-3 = test: Growth inhibition of human PC3 cells assessed as cell viability at 0.1 uM incubated for 48 hrs by sulforhodamine B assay; conditions: PC-3, 48 h, read-out: Activity
TK-10 [5] = test: Growth inhibition of human TK10 cells assessed as cell viability at 0.001 uM incubated for 48 hrs by sulforhodamine B assay relative to control; conditions: TK-10, 48 h, read-out: Activity
UACC-62 [6] = test: Growth inhibition of human UACC62 cells assessed as cell viability at 1 uM incubated for 48 hrs by sulforhodamine B assay; conditions: UACC-62, 48 h, read-out: Activity
SF-268 = test: Growth inhibition of human SF268 cells assessed as cell viability at 100 uM incubated for 48 hrs by sulforhodamine B assay; conditions: SF-268, 48 h, read-out: Activity
MDA-MB-231 = test: Growth inhibition of human MDA-MB-231 cells assessed as cell viability at 1 uM incubated for 48 hrs by sulforhodamine B assay; conditions: MDA-MB-231, 48 h, read-out: Activity
T47D = test: Growth inhibition of human T47D cells incubated for 48 hrs by sulforhodamine B assay
Summary of the method: (§1)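 NCI-60 five-dose SRB assay. Cells were exposed for 48 h to tenfold dilutions of 0.01, 0.1, 1, 10 and 100 µM, in RPMI 1640 with 5% FBS. Plates fixed with TCA at the time of drug addition served as the time-zero reference. GI50 is the concentration giving a 50% reduction in net growth. TGI is total growth inhibition. LC50 is a net 50% loss of the initial cells.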

HOP-92 = test: Growth inhibition of human HOP92 cells assessed as cell viability at 1 uM incubated for 48 hrs by sulforhodamine B assay; conditions: HOP-92, 48 h, read-out: Activity
HT-29 = test: Growth inhibition of human HT-29 cells incubated for 48 hrs by sulforhodamine B assay; conditions: HT-29, 48 h
Summary of the method: (§2)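 NCI-60 five-dose SRB assay in RPMI 1640 with 5% FBS, 37 °C, 5% CO2. Compound given at five tenfold dilutions, 0.01–100 µM, for 48 h. Adherent cells fixed with TCA, suspension cells with 16% final TCA. Bound SRB read at 515 nm and growth calculated against time-zero and untreated controls. GI50 taken from dose–response curves as the concentration giving a 50% decrease in net cell growth.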

SK-MEL-5 = test: Growth inhibition of human SK-MEL-5 cells incubated for 48 hrs by sulforhodamine B assay; conditions: SK-MEL-5, 48 h; summary of the method: as §1
M14 [7] = test: Growth inhibition of human M14 cells assessed as cell viability at 100 uM incubated for 48 hrs by sulforhodamine B assay; conditions: M14, 48 h, read-out: Activity
Malme-3M = test: Growth inhibition of human MALME-3M cells assessed as cell viability at 0.1 uM incubated for 48 hrs by sulforhodamine B assay; conditions: read-out: Activity
Hs-578T = test: Growth inhibition of human Hs 578T cells incubated for 48 hrs by sulforhodamine B assay; summary of the method: as §2
UACC-62 [8] = test: Growth inhibition of human UACC62 cells assessed as cell viability at 100 uM incubated for 48 hrs by sulforhodamine B assay; conditions: UACC-62, 48 h, read-out: Activity
OVCAR-8 = test: Growth inhibition of human OVCAR8 cells assessed as cell viability at 0.1 uM incubated for 48 hrs by sulforhodamine B assay; conditions: OVCAR-8, 48 h, read-out: Activity
A549 = test: Growth inhibition of human A549/ATCC cells assessed as cell viability at 1 uM incubated for 48 hrs by sulforhodamine B assay; conditions: A549, 48 h, read-out: Activity
Summary of the method: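 NCI-60 five-dose mode: five tenfold dilutions (0.01, 0.1, 1, 10, 100 µM) are applied for 48 h to cells in RPMI 1640 with 5% FBS at 37 °C. Endpoint is TCA fixation with sulforhodamine B read at 515 nm. % growth comes from the 0 h and control absorbances. GI50 is the concentration giving a 50% reduction in net cell growth.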

OVCAR-4 = test: Growth inhibition of human OVCAR4 cells assessed as cell viability at 100 uM incubated for 48 hrs by sulforhodamine B assay; conditions: OVCAR-4, 48 h, read-out: Activity
OVCAR-5 = test: Growth inhibition of human OVCAR5 cells assessed as cell viability at 100 uM incubated for 48 hrs by sulforhodamine B assay; conditions: OVCAR-5, 48 h, read-out: Activity
NCI/ADR-RES = test: Growth inhibition of human NCI/ADR-RES cells assessed as cell viability at 0.1 uM incubated for 48 hrs by sulforhodamine B assay; conditions: read-out: Activity
NCI-H23 = test: Growth inhibition of human NCI-H23 cells assessed as cell viability at 100 uM incubated for 48 hrs by sulforhodamine B assay; conditions: NCI-H23, 48 h, read-out: Activity
[9] = read-out: LC50 (the source's name)
[10] = read-out: pLC50 (the source's name) (converted)

`CC1=C(C(=O)OCc2ccccc2)C(c2ccc3c(c2)OCO3)n2c(nc3ccccc32)N1` (racemic) gave a viability at 1 µM (M14 [1]) of 30%, a viability at 0.001 µM (SNB-19 [2]) of 94% and a viability at 1 µM (SNB-19 [3]) of 35%. It also gave a viability at 0.001 µM (SK-MEL-28) of 98%, a viability at 0.1 µM (HCC 2998) of 96% and a viability at 0.1 µM (HCT-15) of 84%. It also gave a viability at 1 µM (SN12C) of 42%, a viability at 1 µM (TK-10 [4]) of 71% and a viability at 0.1 µM (PC-3) of 91%. For the same compound, the viability at 0.001 µM (TK-10 [5]) was 92%, the viability at 1 µM (UACC-62 [6]) was 29% and the viability at 100 µM (SF-268) was 9%. For the same compound, the viability at 1 µM (MDA-MB-231) was 56%, the GI50 (T47D; read-out: GI50) was 0.48 µM and the CC50 (T47D; [9]) was greater than 100 µM. The TGI (T47D; read-out: TGI) was greater than 100 µM, the GI50 (T47D; read-out: pGI50 (converted)) was 0.479 µM and the CC50 (T47D; [10]) was greater than 100 µM. For the same compound, the TGI (T47D; read-out: pTGI) was greater than 100 µM, the viability at 1 µM (HOP-92) was 41% and the GI50 (HT-29; read-out: GI50) was 0.34 µM. It also gave an LC50 (50% net cell kill) (HT-29; read-out: LC50) greater than 100 µM, a TGI (HT-29; read-out: TGI) greater than 100 µM and a GI50 (HT-29; read-out: pGI50 (converted)) of 0.347 µM. The LC50 (50% net cell kill) (HT-29; read-out: pLC50 (converted)) was greater than 100 µM, the TGI (HT-29; read-out: pTGI) was greater than 100 µM and the GI50 (SK-MEL-5; read-out: GI50) was 0.54 µM. For the same compound, the CC50 (SK-MEL-5; [9]) was greater than 100 µM, the TGI (SK-MEL-5; read-out: TGI) was greater than 100 µM and the GI50 (SK-MEL-5; read-out: pGI50 (converted)) was 0.537 µM. The CC50 (SK-MEL-5; [10]) was greater than 100 µM, the TGI (SK-MEL-5; read-out: pTGI) was greater than 100 µM and the viability at 100 µM (M14 [7]) was 24%. For the same compound, the viability at 0.1 µM (Malme-3M) was 87%, the GI50 (Hs-578T; read-out: GI50) was 0.28 µM and the CC50 (Hs-578T; [9]) was greater than 100 µM. The TGI (Hs-578T; read-out: TGI) was 23.8 µM, the GI50 (Hs-578T; read-out: pGI50 (converted)) was 0.282 µM and the CC50 (Hs-578T; [10]) was greater than 100 µM. For the same compound, the TGI (Hs-578T; read-out: pTGI (converted)) was 24 µM, the viability at 100 µM (UACC-62 [8]) was 30% and the viability at 0.1 µM (OVCAR-8) was 97%. The viability at 1 µM (A549) was 40%, the viability at 100 µM (OVCAR-4) was 19% and the viability at 100 µM (OVCAR-5) was 51%. For the same compound, the viability at 0.1 µM (NCI/ADR-RES) was 86% and the viability at 100 µM (NCI-H23) was 44%.
